ChEMBL document CHEMBL1151330, “Facile total synthesis and antimicrobial activity of the marine fatty acids (Z)-2-methoxy-5-hexadecenoic acid and (Z)-2-methoxy-6-hexadecenoic acid” (1998)

Key:
Type in all cases: functional
[1] = test system: Pseudomonas aeruginosa; experiment: Antibacterial activity against Pseudomonas aeruginosa ATCC 27853 after overnight incubation
In short: (§1)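 Broth microdilution per NCCLS: 200 µL of the α-methoxylated fatty acid in Mueller-Hinton broth, inoculated with 10⁵ CFU, incubated overnight at 37 °C. MIC taken as the highest dilution inhibiting growth, compared with an uninoculated chemical-control well. At least three separate experiments, each in duplicate.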

[2] = test system: Staphylococcus aureus; experiment: Antibacterial activity against Staphylococcus aureus ATCC 25923 after overnight incubation; in short: as §1
[3] = test system: Escherichia coli; experiment: Antibacterial activity against Escherichia coli ATCC 25922 after overnight incubation; in short: as §1
[4] = test system: Enterococcus faecalis; experiment: Antibacterial activity against Streptococcus faecalis group D ATCC 29212 after overnight incubation; in short: as §1

MIC [1]	MIC [2]	MIC [3]	MIC [4]	Structure (SMILES)
> 100 µg/mL	> 100 µg/mL	> 100 µg/mL	> 100 µg/mL	CCCCCCCCCCCCCCC(OC)C(=O)O (configuration not stated)
> 200 µg/mL	350 µM	> 200 µg/mL	350 µM	CCCCCCCCCC/C=C\CC[C@H](OC)C(=O)O
> 200 µg/mL	350 µM	> 200 µg/mL	350 µM	CCCCCCCCC/C=C\CCCC(OC)C(=O)O (configuration not stated)
